Source: ChEMBL document CHEMBL1131463, “Identification and initial structure-activity relationships of (R)-5-(2-azetidinylmethoxy)-2-chloropyridine (ABT-594), a potent, orally active, non-opiate analgesic agent acting via neuronal nicotinic acetylcholine receptors” (J Med Chem, 1998)
Activity calls are given as the source filed them.

Experiments:
K177 cell line = assay: Compound was evaluated for functional activation to [86Rb+] efflux from human K177 cells expressing recombinant alpha4-beta2 receptors.; assay type: cell-based
Procedure, shortened: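 86Rb+ efflux measured from K177 cells expressing recombinant human α4β2 receptors. Intrinsic activity is given as percent of the maximal response to 100 μM (S)-nicotine. Values are means ± SEM, n ≥ 3.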

[1] = target: Acetylcholine receptor subunit alpha (Torpedo californica, UniProt P02710); assay: Compound was evaluated for its ability to displace [125 I]alpha-bungarotoxin (alpha-BgT) from torpedo alpha1-beta1-[…] electroplax
Sequence of Acetylcholine receptor subunit alpha (P02710 whole entry): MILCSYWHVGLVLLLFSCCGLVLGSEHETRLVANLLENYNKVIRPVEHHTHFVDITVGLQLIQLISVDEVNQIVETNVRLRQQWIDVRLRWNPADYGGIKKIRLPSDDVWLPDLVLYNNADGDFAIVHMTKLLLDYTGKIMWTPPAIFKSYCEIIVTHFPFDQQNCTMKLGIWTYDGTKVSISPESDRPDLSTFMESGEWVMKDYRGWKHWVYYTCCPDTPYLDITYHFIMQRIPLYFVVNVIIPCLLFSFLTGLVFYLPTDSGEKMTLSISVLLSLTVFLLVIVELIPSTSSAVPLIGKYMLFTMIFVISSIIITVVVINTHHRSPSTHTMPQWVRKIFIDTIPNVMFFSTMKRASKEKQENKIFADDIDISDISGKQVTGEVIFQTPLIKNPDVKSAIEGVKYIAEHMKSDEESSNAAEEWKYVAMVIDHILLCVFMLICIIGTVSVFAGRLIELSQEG
Procedure, shortened: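 Displacement of [125I]-α-bungarotoxin from Torpedo electroplax membranes (α1β1γδ). Ki values are means ± SEM, n ≥ 3.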

[2] = target: T1, Neuronal acetylcholine receptor subunit alpha-3 (Homo sapiens, UniProt P32297); assay: Functional activation of human sympathetic ganglionic type nAChRs in IMR-32 cells containing alpha-3 subtype; assay type: cell-based
T1 sequence (P32297 whole entry): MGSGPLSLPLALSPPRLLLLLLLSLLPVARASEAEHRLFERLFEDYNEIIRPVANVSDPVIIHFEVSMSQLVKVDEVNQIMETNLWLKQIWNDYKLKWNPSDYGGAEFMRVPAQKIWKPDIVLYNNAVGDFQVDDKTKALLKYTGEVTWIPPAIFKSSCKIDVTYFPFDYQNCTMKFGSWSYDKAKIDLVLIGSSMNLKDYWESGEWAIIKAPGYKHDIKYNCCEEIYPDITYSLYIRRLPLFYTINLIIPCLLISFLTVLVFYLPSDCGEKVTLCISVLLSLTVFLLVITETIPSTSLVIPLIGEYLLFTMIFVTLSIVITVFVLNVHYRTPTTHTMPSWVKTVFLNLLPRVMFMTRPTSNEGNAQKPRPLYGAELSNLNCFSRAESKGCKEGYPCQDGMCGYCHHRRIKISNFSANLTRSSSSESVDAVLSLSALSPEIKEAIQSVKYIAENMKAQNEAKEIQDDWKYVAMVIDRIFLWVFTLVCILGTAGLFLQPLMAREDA
Procedure, shortened: (§1)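 86Rb+ efflux measured in the human neuroblastoma line IMR-32 (ganglionic-like, α3-containing nAChRs). Intrinsic activity is the maximum response as percent of the response to 100 μM (S)-nicotine. Values are means ± SEM, n ≥ 3.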

[3] = target: Neuronal acetylcholine receptor; alpha4/beta2 (Homo sapiens, UniProt P17787+P43681); assay: Compound was evaluated for its ability to displace [3H]cytisine from K177 cells expressing human Nicotinic acetylcholine receptor alpha4-beta2; assay type: cell-based
Sequence of Neuronal acetylcholine receptor; alpha4/beta2 (P17787 whole entry): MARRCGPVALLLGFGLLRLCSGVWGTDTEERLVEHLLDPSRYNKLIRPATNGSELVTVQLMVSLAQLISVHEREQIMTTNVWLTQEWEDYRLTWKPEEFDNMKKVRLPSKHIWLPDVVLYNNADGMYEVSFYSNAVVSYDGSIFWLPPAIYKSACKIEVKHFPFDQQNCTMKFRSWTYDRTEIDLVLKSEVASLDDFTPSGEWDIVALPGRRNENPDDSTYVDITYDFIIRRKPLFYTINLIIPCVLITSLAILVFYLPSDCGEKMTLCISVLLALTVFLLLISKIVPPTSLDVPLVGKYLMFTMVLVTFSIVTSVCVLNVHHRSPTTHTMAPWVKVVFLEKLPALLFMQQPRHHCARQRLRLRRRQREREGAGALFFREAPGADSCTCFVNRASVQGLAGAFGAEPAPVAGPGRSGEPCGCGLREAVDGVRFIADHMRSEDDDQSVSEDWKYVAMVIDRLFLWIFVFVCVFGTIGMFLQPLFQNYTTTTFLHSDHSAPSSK
Sequence of Neuronal acetylcholine receptor; alpha4/beta2 (P43681 whole entry): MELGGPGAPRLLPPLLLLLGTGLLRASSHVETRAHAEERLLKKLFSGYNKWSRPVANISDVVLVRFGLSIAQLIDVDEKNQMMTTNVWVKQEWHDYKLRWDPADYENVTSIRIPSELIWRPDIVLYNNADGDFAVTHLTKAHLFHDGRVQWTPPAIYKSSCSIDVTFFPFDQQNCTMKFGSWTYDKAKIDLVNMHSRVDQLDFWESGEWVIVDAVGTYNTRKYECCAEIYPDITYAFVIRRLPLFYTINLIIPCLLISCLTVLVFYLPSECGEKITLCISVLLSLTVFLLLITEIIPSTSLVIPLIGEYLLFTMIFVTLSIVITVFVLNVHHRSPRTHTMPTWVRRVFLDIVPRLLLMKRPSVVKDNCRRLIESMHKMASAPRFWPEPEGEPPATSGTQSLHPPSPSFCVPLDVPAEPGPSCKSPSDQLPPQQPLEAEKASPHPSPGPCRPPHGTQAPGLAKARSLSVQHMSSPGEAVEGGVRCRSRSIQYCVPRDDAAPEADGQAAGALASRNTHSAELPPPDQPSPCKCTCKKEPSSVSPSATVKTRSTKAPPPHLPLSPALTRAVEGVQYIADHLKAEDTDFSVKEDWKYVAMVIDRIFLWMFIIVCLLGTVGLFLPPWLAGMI
Procedure, shortened: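 Displacement of [3H]cytisine from K177 cells expressing human α4β2 nAChRs. Ki values are means ± SEM, n ≥ 3.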

[4] = target: T1, Neuronal acetylcholine receptor subunit alpha-3; assay: Intrinsic activity against human sympathetic ganglionic type nAChRs in IMR-32 cells containing alpha-3 subtype; assay type: functional, cell-based; procedure, shortened: as §1
Mus musculus [5] = organism: Mus musculus; assay: Compound was evaluated for the analgesic activity by mouse hotplate assay at the doses of 0.62 and 6.2; No significant effect observed at the doses tested; assay type: functional, organism-based
[6] = target: Neuronal acetylcholine receptor; assay: Compound was evaluated for its ability to displace [3H]-cytisine binding from high-affinity Nicotinic acetylcholine receptor in rat brain (principally the alpha4-beta2 nAChR subtype); assay type: tissue-based
Procedure, shortened: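 Displacement of [3H]cytisine from rat whole-brain membranes, principally α4β2 sites.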

Mus musculus [7] = organism: Mus musculus; assay: Compound was evaluated for the analgesic activity by mouse hotplate assay at the dose 0.1; No significant effect observed at the doses tested; assay type: functional, organism-based
[8] = target: T2, Neuronal acetylcholine receptor subunit alpha-7 (Homo sapiens, UniProt P36544); assay: Compound was evaluated for functional activation from channel currents at human Nicotinic acetylcholine receptor alpha-7 expressed in oocytes.; assay type: cell-based, Oocyte
T2 sequence (P36544 whole entry): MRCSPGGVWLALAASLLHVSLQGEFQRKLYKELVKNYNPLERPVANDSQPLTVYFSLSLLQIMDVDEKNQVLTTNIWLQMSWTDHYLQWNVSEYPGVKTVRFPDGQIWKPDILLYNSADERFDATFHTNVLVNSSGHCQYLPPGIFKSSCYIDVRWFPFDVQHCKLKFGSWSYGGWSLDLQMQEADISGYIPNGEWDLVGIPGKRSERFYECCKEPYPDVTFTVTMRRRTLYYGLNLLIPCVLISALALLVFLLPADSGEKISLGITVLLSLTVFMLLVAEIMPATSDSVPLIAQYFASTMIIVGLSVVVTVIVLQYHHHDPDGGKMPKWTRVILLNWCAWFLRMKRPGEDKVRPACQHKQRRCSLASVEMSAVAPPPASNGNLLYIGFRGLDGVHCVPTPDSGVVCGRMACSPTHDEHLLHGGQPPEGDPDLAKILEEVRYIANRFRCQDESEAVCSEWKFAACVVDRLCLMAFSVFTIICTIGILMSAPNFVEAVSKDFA

[9] = target: T2, Neuronal acetylcholine receptor subunit alpha-7; assay: Compound was evaluated for its ability to displace [125I]alpha-bungarotoxin (alpha-BgT) from K28 cells expressing human Nicotinic acetylcholine receptor alpha7; assay type: cell-based
Procedure, shortened: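 Displacement of [125I]-α-bungarotoxin from K28 cells expressing human α7 homomers. Ki values are means ± SEM, n ≥ 3.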

Mus musculus [10] = assay: Minimum intraperitoneal effective dose for abdominal constriction in mouse; assay type: functional, Abdomen
Procedure, shortened: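 Mice, 10 per dose group, received compound ip in 0.9% saline, 10 mL/kg, 30 min before ip phenyl-p-quinone (68 μmol/kg in 5% EtOH). Writhing was scored over a 10-min window starting 5 min after the irritant. The read-out was the reduction in the number of responders versus the saline group.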

Canis familiaris [11] = assay: Compound was evaluated for increase in heart rate (HR) in dog at 10 nM/Kg when administered intravenously; assay type: functional, Canis lupus familiaris
Procedure, shortened: (§2)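 Male beagle dogs under pentobarbital anesthesia (35 mg/kg iv, then 5 mg/kg/h iv infusion), ventilated with room air. Blood pressure was recorded by a micromanometer catheter passed via the carotid artery into the left ventricle.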

Mus musculus [12] = organism: Mus musculus; assay: Minimum peroral effective dose for analgesic activity was determined by mouse hot plate assay; assay type: functional
Procedure, shortened: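 Mouse hot plate at 55 °C with 8 mice per dose. Drug in 0.9% saline was given po, 10 mL/kg, 30 min before testing, over a range of 0.19–6.2 μmol/kg. MED is the lowest dose that increases latency to the tenth jump versus saline, with a 180 s cutoff.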

Mus musculus [13] = organism: Mus musculus; assay: Compound was evaluated for the analgesic activity by mouse hotplate assay at the doses of 0.062 and 0.62; assay type: functional
Canis familiaris [14] = assay: Compound was evaluated for increase in diastolic blood pressure (BP) in dog at 10 nM/Kg when administered intravenously; assay type: functional, Canis lupus familiaris, Artery; procedure, shortened: as §2
[15] = Compound was evaluated for functional activation to [86Rb+] efflux From human medulloblastoma cell line TE671 expressing recombinant alpha-1-beta-1-gamma delta receptors.; conditions: TE-671
Procedure, shortened: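 86Rb+ efflux measured from the human medulloblastoma line TE671. Intrinsic activity is given as percent of the maximal response to 1 mM (S)-nicotine. Values are means ± SEM, n ≥ 3.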

Q: With `c1cncc(OC[C@@H]2CCN2)c1` as the compound, how does the EC50 (K177 cell line; Homo sapiens, K177) read?
A: 700 nM

Q: And the Ki [1]?
A: 314 nM

Q: What about the EC50 [2] of the same compound?
A: 700 nM

Q: And the Ki [3]?
A: 0.04 nM

Q: What about the IA [4] of the same compound?
A: 113%

Q: And the MED (Mus musculus [5])?
A: inactive

Q: Which results are given for `Clc1ccc(OC[C@H]2CCCN2)cn1`?
A: EC50 [2]: 500 nM; IA [4]: 110%; Ki [6]: 0.09 nM; MED (Mus musculus [5]): inactive

Q: With `Clc1ccc(OC[C@@H]2CCCN2)cn1` as the compound, how does the EC50 [2] read?
A: 1190 nM

Q: And the IA [4]?
A: 104%

Q: And the Ki [6]?
A: 0.45 nM

Q: And the MED (Mus musculus [5])?
A: inactive

Q: For `Clc1ccc(C2CC3CCC2N3)cn1` (racemic), which IA [4] is on record?
A: 156%

Q: What about the MED (Mus musculus [7]) of the same compound?
A: inactive

Q: Which EC50 [2] does the source give for `CN1CC[C@H]1COc1ccc(Cl)nc1` here?
A: 28900 nM

Q: What about the IA [4] of the same compound?
A: 43%

Q: What about the Ki [6] of the same compound?
A: 1.6 nM

Q: What about the MED (Mus musculus [5]) of the same compound?
A: inactive

Q: Which EC50 [8] does the source give for `c1cncc(OC[C@H]2CCN2)c1` here?
A: 36000 nM

Q: And the Ki [1]?
A: 384 nM

Q: And the EC50 [2]?
A: 1100 nM

Q: What about the IA [4] of the same compound?
A: 116%

Q: What about the Ki [9] of the same compound?
A: 1270 nM

Q: What about the MED (Mus musculus [5]) of the same compound?
A: inactive

Q: Which results are given for `Clc1ccc(OCC2CCN2)cn1` (single isomer, unassigned) [TEBANICLINE]?
A: EC50 [8]: 56000 nM; MED (Mus musculus [10]): 0.19 µM/kg; EC50 (K177 cell line; k177): 270 nM; Ki [1]: 10000 nM; EC50 [2]: 200 nM; HR (Canis familiaris [11]): 7.8 beats min-1; MED (Mus musculus [12]): 6.2 µM/kg; Ki [3]: 0.055 nM; IA [4]: 116%; MED (Mus musculus [13]): 0.62 µM/kg; Ki [9]: 2060 nM; BP (Canis familiaris [14]): 23.2 mmHg; Ki [6]: 0.04 nM; EC50 [15]: 36000 nM
